ChEMBL document CHEMBL1146004, “Effect of substitution on novel tricyclic HIV-1 integrase inhibitors” (Bioorg Med Chem Lett, 2006)
Converted amounts (≈) assume the structure as drawn.

What was measured:
physchem [1] = conditions: buffer, pH 2.2
[2] = biological target: Human immunodeficiency virus type 1 integrase (Human immunodeficiency virus 1, UniProt Q7ZJM1); experiment: Inhibition of HIV1 integrase strand transfer activity
[3] = system: Human immunodeficiency virus 1; experiment: Antiviral activity against HIV1 3B in MT4 cell line; assay type: functional, organism-based; conditions: Human immunodeficiency virus 1, 3B
How it was run: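 MT-4 cells infected with HIV-1 IIIB at moi 0.01 for 3 h, then ~1.5 × 10⁴ cells/well added to 5-fold serial drug dilutions (9 concentrations, triplicate) in culture medium; 37 °C for 5 days. Viability read by CellTiter-Glo chemiluminescence after 10 min lysis at room temperature; EC50 derived.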

MT4 = experiment: Cytotoxicity against human MT4 cells; assay type: functional
physchem [4] = conditions: buffer, pH 7.3

Chain of Human immunodeficiency virus type 1 integrase (Q7ZJM1 whole entry): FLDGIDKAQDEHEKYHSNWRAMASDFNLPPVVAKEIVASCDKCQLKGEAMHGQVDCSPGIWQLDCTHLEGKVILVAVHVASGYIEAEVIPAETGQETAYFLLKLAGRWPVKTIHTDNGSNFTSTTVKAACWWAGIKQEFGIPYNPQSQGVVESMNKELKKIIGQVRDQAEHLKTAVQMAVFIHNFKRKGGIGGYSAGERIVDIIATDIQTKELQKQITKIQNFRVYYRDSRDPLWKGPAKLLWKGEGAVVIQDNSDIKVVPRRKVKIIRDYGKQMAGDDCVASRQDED

Compound `CC1c2c(c(O)c3ncccc3c2OS(=O)(=O)N(C)C)C(=O)N1Cc1ccc(F)cc1` (configuration not stated) has a solubility (physchem [1]) of 11 µM (≈ 4.9 µg/mL), an IC50 [2] of 0.815 µM and an EC50 [3] of 0.008 µM. It also gave a CC50 (MT4) of 0.755 µM and a solubility (physchem [4]) of 2 µM (≈ 0.891 µg/mL).
Compound `CN(C)S(=O)(=O)Oc1c2c(c(O)c3ncccc13)C(=O)N(Cc1ccc(F)cc1)C2` has a solubility (physchem [1]) of 7 µM (≈ 3.02 µg/mL), an IC50 [2] of 0.255 µM and a CC50 (MT4) of 1.4 µM. It also gave a solubility (physchem [4]) of under 2.3 µM.
`COc1c2c(c(O)c3ncccc13)C(=O)N(Cc1ccc(F)cc1)C2C` (configuration not stated) gave a solubility (physchem [1]) of 193 µM (≈ 68 µg/mL), an IC50 [2] of 0.088 µM and an EC50 [3] of 0.077 µM. It also gave a CC50 (MT4) of 1.6 µM and a solubility (physchem [4]) of 3 µM (≈ 1.06 µg/mL).
For `COc1c2c(c(O)c3ncccc13)C(=O)N(Cc1ccc(F)cc1)C2SCCC(=O)O` (configuration not stated), the IC50 [2] was 0.295 µM, the EC50 [3] was 3.4 µM and the CC50 (MT4) was 24 µM.
Work on `COc1c2c(c(O)c3ncccc13)C(=O)N(Cc1ccc(F)cc1)C2SCCC(=O)N1CCNCC1` (configuration not stated) yielded an IC50 [2] of 0.059 µM, an EC50 [3] of 0.685 µM and a CC50 (MT4) of 5.25 µM.
Compound `COc1c2c(c(O)c3ncccc13)C(=O)N(Cc1ccc(F)cc1)C2` has an IC50 [2] of 0.06 µM and a CC50 (MT4) of 5.1 µM.
`CN(C)S(=O)(=O)Oc1c2c(c(O)c3ncccc13)C(=O)N(Cc1ccc(F)cc1)C21CC1` showed a solubility (physchem [1]) of 11 µM (≈ 5.03 µg/mL), an IC50 [2] of 0.357 µM and an EC50 [3] of 0.443 µM. For the same compound, the CC50 (MT4) was 14.2 µM and the solubility (physchem [4]) was 2.1 µM (≈ 0.961 µg/mL).
Work on `COc1c2c(c(O)c3ncccc13)C(=O)N(Cc1ccc(F)cc1)C2(C)C` yielded an IC50 [2] of 0.21 µM, an EC50 [3] of 1.11 µM and a CC50 (MT4) of 0.427 µM.
In the case of `C=C1c2c(c(O)c3ncccc3c2OS(=O)(=O)N(C)C)C(=O)N1Cc1ccc(F)cc1`, the solubility (physchem [1]) is reported as under 1 µM, the IC50 [2] is reported as 0.42 µM and the EC50 [3] is reported as 0.052 µM. The CC50 (MT4) was 1.65 µM and the solubility (physchem [4]) was under 1 µM.
Compound `COC(=O)CCSC1c2c(c(O)c3ncccc3c2OC)C(=O)N1Cc1ccc(F)cc1` (configuration not stated) has an IC50 [2] of 0.31 µM, an EC50 [3] of 0.43 µM and a CC50 (MT4) of 2.8 µM.
In the case of `COc1c2c(c(O)c3ncccc13)C(=O)N(Cc1ccc(F)cc1)C21CC1`, the solubility (physchem [1]) is reported as 49 µM (≈ 17.9 µg/mL), the IC50 [2] is reported as 0.007 µM and the EC50 [3] is reported as 0.124 µM. It also gave a CC50 (MT4) of 3.3 µM and a solubility (physchem [4]) of 26 µM (≈ 9.47 µg/mL).
With `O=C1c2c(c(O)c3ncccc3c2O)C(=O)N1Cc1ccc(F)cc1` the solubility (physchem [1]) was under 1.4 µM, the IC50 [2] was 0.08 µM and the EC50 [3] was 7.5 µM. It also gave a CC50 (MT4) of 19 µM and a solubility (physchem [4]) of under 1.4 µM.
For `COc1c2c(c(O)c3ncccc13)C(=O)N(Cc1ccc(F)cc1)C2O` (configuration not stated), the IC50 [2] was 0.036 µM, the EC50 [3] was 0.256 µM and the CC50 (MT4) was 9.74 µM.
Work on `C=C1c2c(c(O)c3ncccc3c2OC)C(=O)N1Cc1ccc(F)cc1` yielded an IC50 [2] of 0.15 µM, an EC50 [3] of 0.375 µM and a CC50 (MT4) of 6.1 µM.
`COc1c2c(c(O)c3ncccc13)C(=O)N(Cc1ccc(F)cc1)C2OC` (configuration not stated) gave an IC50 [2] of 0.064 µM, an EC50 [3] of 0.415 µM and a CC50 (MT4) of 11.4 µM.
